The results in this text go back to ChEMBL document CHEMBL4376873, “Systematic Investigation of Lipophilicity Modulation by Aliphatic Fluorination Motifs” (J Med Chem, 2020).

As a reminder, the IC50 is the concentration needed to halve the response being measured. For orientation: solubility means the dissolved amount per volume that the medium holds. Usually logP stands for the decadic logarithm of the partition coefficient of the neutral form, usually between octanol and water. A word on the fraction unbound: it is the share of the substance not bound to proteins or other matrix. A lower fraction unbound goes with little free substance. Broadly, the logD is lipophilicity at a set pH, counting ionised and neutral species. A lower logD goes with lower lipophilicity.

In series [1] the target is Voltage-gated inwardly rectifying potassium channel KCNH2 (Homo sapiens, UniProt Q12809). Kind of series: Inhibition of human ERG assessed as reduction in channel tail current by plate-based planar patch clamp assay. In general terms: The patch-clamp technique gives a direct electrical read-out from membranes.
Voltage-gated inwardly rectifying potassium channel KCNH2, sequence (Q12809 whole entry): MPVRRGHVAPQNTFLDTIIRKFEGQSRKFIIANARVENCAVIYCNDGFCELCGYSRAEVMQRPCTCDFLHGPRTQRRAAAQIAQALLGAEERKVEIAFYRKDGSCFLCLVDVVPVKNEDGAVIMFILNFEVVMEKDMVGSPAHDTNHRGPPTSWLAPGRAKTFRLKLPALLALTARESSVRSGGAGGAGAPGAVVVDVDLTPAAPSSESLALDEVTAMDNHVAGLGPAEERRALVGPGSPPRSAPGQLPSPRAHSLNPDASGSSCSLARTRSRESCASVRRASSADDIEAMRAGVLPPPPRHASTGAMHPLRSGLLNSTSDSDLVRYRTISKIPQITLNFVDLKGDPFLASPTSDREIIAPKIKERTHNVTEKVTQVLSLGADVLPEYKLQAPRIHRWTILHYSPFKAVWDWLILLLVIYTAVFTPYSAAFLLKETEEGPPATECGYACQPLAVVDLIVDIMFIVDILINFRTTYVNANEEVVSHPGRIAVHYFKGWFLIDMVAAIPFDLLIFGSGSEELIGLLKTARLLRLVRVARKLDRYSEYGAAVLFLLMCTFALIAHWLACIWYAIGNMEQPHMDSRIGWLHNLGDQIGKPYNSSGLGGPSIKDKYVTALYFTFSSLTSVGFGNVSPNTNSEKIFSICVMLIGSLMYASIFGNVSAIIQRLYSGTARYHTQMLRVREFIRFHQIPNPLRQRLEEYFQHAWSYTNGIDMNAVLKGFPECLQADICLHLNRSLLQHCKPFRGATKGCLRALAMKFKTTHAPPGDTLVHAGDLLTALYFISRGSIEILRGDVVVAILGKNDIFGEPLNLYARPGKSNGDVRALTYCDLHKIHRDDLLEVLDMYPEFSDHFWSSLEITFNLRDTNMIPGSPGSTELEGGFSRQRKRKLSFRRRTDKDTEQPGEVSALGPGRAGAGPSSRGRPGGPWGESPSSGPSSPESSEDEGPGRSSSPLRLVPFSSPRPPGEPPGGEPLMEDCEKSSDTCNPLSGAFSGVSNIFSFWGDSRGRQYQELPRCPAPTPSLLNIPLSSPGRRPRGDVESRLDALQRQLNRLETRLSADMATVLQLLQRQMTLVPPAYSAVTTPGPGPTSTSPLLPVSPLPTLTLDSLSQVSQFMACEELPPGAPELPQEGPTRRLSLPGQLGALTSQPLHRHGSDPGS
A short description of series [2]: Solubility of compound in aqueous phosphate buffer at pH 7.4 after 24 hrs at 25 degC. It counts as physicochemical.
A short description of series [3]: Intrinsic clearance in human liver microsomes. It counts as ADME, Microsome. The note with it: read-out: CLH. A digest of the protocol: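 Metabolic turnover rate in human microsomes, compound added from DMSO stock; reported in μL/min/mg.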
For orientation: Liver microsomes are vesicles of endoplasmic reticulum, rich in cytochrome P450 enzymes.

Series [4] is described as follows: Lipophilicity, logP of the compound by 19F NMR-based method. The note with it: octanol/water.
The nature of series [5]: Intrinsic clearance in rat hepatocytes assessed per million cells. It counts as ADME, cell-based, Hepatocyte. The settings on record: read-out: CLH. A digest of the protocol:
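Isolated rat hepatocytes diluted to 1x10⁶ cells/mL, compound added from DMSO stock; metabolism rate expressed as μL/min/10⁶ cells.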

Series [6] in a line: Fraction unbound in 10% human plasma by equilibrium dialysis. It counts as ADME, cell-free. A digest of the protocol:
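Equilibrium dialysis in 10% human plasma, compound added from DMSO stock; fraction unbound determined.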
A general note: Equilibrium dialysis compares concentrations on both sides of a semipermeable membrane.

Series [7] can be described thus: Lipophilicity, logD of the compound at 7.4 by the shake flask method. The format is physicochemical. The settings on record: octanol/water, pH 7.4. A digest of the protocol:
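Shake-flask partitioning at pH 7.4 (routine AstraZeneca method); concentrations determined by UV detection.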

Some results are limits rather than exact numbers.

For `CCCCCOc1cccc(CCNCC(=O)N(C)C)c1.Cl`, in series [1], the IC50 came out at 1.8 µM. Moreover, the solubility at 24 h in series [2] worked out at 779 µM.

Consider `CCCCOc1cccc(CCNCC(=O)N(C)C)c1.Cl`, for which the concentration for half-maximal inhibition (IC50) in series [1] is 9.4 µM. Besides, the concentration in solution in series [2] (solubility at 24 h) came to 782 µM.

Regarding `CN(C)C(=O)CNCCc1cccc(OCCCC(C)(F)F)c1.Cl`, in series [3], the microsomal CLint is 7 µL/min/mg. For the same molecule, the IC50 in series [1] worked out at 7.6 µM. The same molecule had a solubility at 24 h in series [2] of 1000 µM.

As for `CN(C)C(=O)CNCCc1cccc(OCC(F)(F)C(C)(F)F)c1`, the logP in series [4] turned out to be 1.6.

With `CN(C)C(=O)CNCCc1cccc(OCCC(C)(F)F)c1`, the logP in series [4] was determined as 1.1.

Molecule `CN(C)C(=O)CNCCc1cccc(OCC(F)(F)C(F)(F)C(F)(F)F)c1` had a log partition coefficient (logP) in series [4] of 2.5.

Molecule `OCCC(F)(F)CC(F)(F)F` returned a lipophilicity (logP) in series [4] of 1.12.

`OCCCC(F)CF` (stereo not given) showed a logP in series [4] of 0.11.

Take `CCCC(O)CF` (stereo not given): the logP in series [4] is 0.74.

Turning to `CCC(F)(F)C(C)O` (stereo not given), the logP in series [4] is 1.04.

In series [4], `OCCC(F)CC(F)(F)F` (stereo not given) displayed a logP of 0.84.

Turning to `FC(F)(F)CCOc1ccc2[nH]ccc2c1`, in series [4], the logP was 2.8.

For the molecule `CC(F)(F)COc1ccc2[nH]ccc2c1`, in series [4], the log partition coefficient (logP) was 2.7.

Molecule `OCCCF` showed a log partition coefficient (logP) in series [4] of -0.26.

For `OCCCCF`, in series [4], the log partition coefficient (logP) was 0.09.

In series [4], `CCCC(F)(F)CO` registered a logP of 1.25.

For the molecule `OCCCC(F)C(F)F` (stereo not given), the lipophilicity (logP) in series [4] was 0.52.

In series [4], `OCC(F)F` gave a logP of -0.29.

In series [4], `CC(F)[C@H](F)CCc1c[nH]c2ccccc12` (stereo not given in full) gave a logP of 2.8.

Consider `CN(C)C(=O)CNCCc1cccc(OCCCC(F)(F)F)c1.Cl`, for which the hepatocyte CLint in series [5] was 52 µL/min/1e6 cells. Also, the microsomal CLint in series [3] was under 3 µL/min/mg. In series [6], this molecule had a free fraction (fraction unbound) of 0.47. The same molecule came in with a logD in series [7] of 1.9. The molecule further showed a solubility at 24 h in series [2] of 900 µM.

Molecule `OCCC(F)C(F)F` (stereo not given) registered a logP in series [4] of 0.29.

Molecule `OCCCC(F)F` displayed a logP in series [4] of 0.29.

The molecule `CCC(F)(F)CCO` returned a logP in series [4] of 0.92.

In series [4], `FCC(F)[C@H](F)Cc1c[nH]c2ccccc12` (stereo not given in full) gave a logP of 2.7.

`CCC(F)CCO` (stereo not given) registered a logP in series [4] of 0.75.

As to `OCCC(F)F`, in series [4], the logP turned out to be 0.04.

`CC(F)(F)CCO` returned a logP in series [4] of 0.34.

For `CC(O)CCCF` (stereo not given), the log partition coefficient (logP) in series [4] turned out to be 0.42.

In the case of `CCCCc1c[nH]c2ccccc12`, the logP in series [4] is 3.7.

For the molecule `CCC(F)(F)CO`, the logP in series [4] came out at 0.67.

In turn, `OCC(F)(F)C(F)(F)C(F)(F)C(F)F` gave a logP in series [4] of 1.89.

In series [4], `OCCC(F)(F)C(F)F` displayed a lipophilicity (logP) of 0.66.

`CC(F)(F)C(F)(F)CO` had a logP in series [4] of 0.87.

For `OCC(F)(F)C(F)C(F)(F)F` (stereo not given), the logP in series [4] came to 1.53.

Regarding `OCCCC(F)(F)CF`, the logP in series [4] came to 0.58.

As to `OCCCC(F)C(F)(F)F` (stereo not given), the log partition coefficient (logP) in series [4] was 1.22.

`FC(F)CCOc1ccc2[nH]ccc2c1` gave a logP in series [4] of 2.6.

As to `OCCC(F)CF` (stereo not given), the logP in series [4] was -0.12.

Turning to `CC(O)CCC(F)F` (stereo not given), in series [4], the logP is 0.64.

Molecule `CC(=O)N1CCC[C@H]1C(=O)OCC(F)F` displayed a logP in series [4] of 0.02.

`OCCC(F)(F)CF` came in with a logP in series [4] of 0.27.

Molecule `CCCC(O)C(F)F` (stereo not given) gave a logP in series [4] of 1.14.

With `OCCC(F)(F)C(F)(F)C(F)(F)F`, in series [4], the logP turned out to be 2.1.

In the case of `CN(C)C(=O)CNCCc1cccc(OCCCCC(F)(F)F)c1.Cl`, the hepatocyte CLint in series [5] amounted to 105 µL/min/1e6 cells. In addition, in series [3], the microsomal CLint came out at 10 µL/min/mg. For the same molecule, the free fraction (fraction unbound) in series [6] was determined as 0.28. Moreover, the IC50 in series [1] came out at 9.6 µM. For the same molecule, in series [7], the logD was found to be 2.3. The solubility at 24 h in series [2] is over 1000 µM.

In the case of `OCC(F)CC(F)(F)F` (stereo not given), the logP in series [4] turned out to be 0.6.

Consider `FCC(F)COc1ccc2[nH]ccc2c1` (stereo not given), for which the logP in series [4] was found to be 2.3.

In series [4], `CCC(F)CO` (stereo not given) came in with a lipophilicity (logP) of 0.26.

As to `FCCCOc1ccc2[nH]ccc2c1`, the lipophilicity (logP) in series [4] was 2.5.

For `CN(C)C(=O)CNCCc1cccc(OCCCC(F)(F)CF)c1.Cl`, in series [5], the hepatocyte CLint is 34 µL/min/1e6 cells. Moreover, the microsomal CLint in series [3] was under 3 µL/min/mg. This molecule also gave a fraction unbound in series [6] of 0.47. Moreover, the IC50 in series [1] amounted to 15 µM. The same molecule registered a logD in series [7] of 1.6. For the same molecule, in series [2], the concentration in solution (solubility at 24 h) came to 870 µM.

In series [4], `OCC(F)(F)CC(F)(F)F` came in with a logP of 1.04.

`CCOC(=O)[C@@H]1CCCN1C(C)=O` had a log partition coefficient (logP) in series [4] of 0.

For `OCCCCC(F)F`, in series [4], the lipophilicity (logP) is 0.66.

`CCCOc1ccc2[nH]ccc2c1` came in with a logP in series [4] of 2.9.

In turn, `CC[C@H](F)[C@H](C)O` (racemic) registered a lipophilicity (logP) in series [4] of 0.68.

`CC[C@@H](F)[C@H](C)O` (racemic) yielded a log partition coefficient (logP) in series [4] of 0.68.

As to `CCCCOc1cccc(CCNCC(=O)N(C)C)c1` [EVENAMIDE], in series [4], the log partition coefficient (logP) amounted to 1.8.

Regarding `OCC(F)(F)F` [TRIFLUOROETHANOL], the lipophilicity (logP) in series [4] was found to be 0.36.
